Test results taken from ChEMBL document CHEMBL3217529, “Carbocyclic 5'-nor "reverse" fleximers. Design, synthesis, and preliminary biological activity” (Medchemcomm, 2011).

Legend:
[1] = system: Human betaherpesvirus 5; assay: Antiviral activity against human cytomegalovirus AD169 infected in human HEL cells assessed as inhibition of virus-induced cytopathicity after 7 days by Giemsa staining-based microscopic analysis; format: functional, organism-based; settings: Human betaherpesvirus 5, AD169, HEL, 168 h
Procedure, shortened: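 Confluent HEL fibroblasts infected with HCMV AD-169 or Davis at 100 PFU/well for 2 h, then residual virus removed. Medium with graded compound concentrations added, in duplicate. After 7 days at 37 °C, cells ethanol-fixed and Giemsa-stained, and cytopathogenicity read microscopically. EC50 taken from plots of % cytopathogenicity versus concentration.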

[2] = system: Vesicular stomatitis virus; assay: Antiviral activity against Vesicular stomatitis virus infected in human HeLa cells assessed as inhibition of virus-induced cytopathicity; format: functional, organism-based
[3] = system: Human betaherpesvirus 5; assay: Antiviral activity against human cytomegalovirus Davis infected in human HEL cells assessed as inhibition of virus-induced cytopathicity after 7 days by Giemsa staining-based microscopic analysis; format: functional, organism-based; settings: Human betaherpesvirus 5, Davis, 168 h
Procedure, shortened: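 Confluent HEL fibroblasts were infected with 100 PFU per well. After 2 h, residual virus was removed and compound-containing medium was added, in duplicate. At 7 days at 37 °C, cells were ethanol-fixed and Giemsa-stained, and cytopathogenicity was assessed microscopically.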

[4] = system: Human alphaherpesvirus 3; assay: Antiviral activity against thymidine kinase-deficient Varicella-zoster virus 07-1 infected in human HEL cells assessed as reduction of viral plaque formation after 5 days; format: functional, organism-based; settings: Human alphaherpesvirus 3, 07-1, HEL, 120 h
Procedure, shortened: (§1)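 Confluent HEL cells were inoculated with 20 PFU per well. After 2 h, residual virus was removed and compound dilutions were added, in duplicate.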

[5] = system: Vaccinia virus; assay: Antiviral activity against Vaccinia virus infected in human HEL cells assessed as inhibition of virus-induced cytopathicity; format: functional, organism-based; settings: Orthopoxvirus vaccinia
[6] = system: Influenza A virus H3N2; assay: Antiviral activity against Influenza A virus H3N2 infected in MDCK cells assessed as inhibition of virus-induced cytopathicity; format: functional, organism-based
[7] = system: Human alphaherpesvirus 2; assay: Antiviral activity against Herpes simplex virus type 2 G infected in human HEL cells assessed as inhibition of virus-induced cytopathicity; format: functional, organism-based; settings: Human alphaherpesvirus 2, strain G
[8] = system: Coxsackievirus B4; assay: Antiviral activity against Coxsackievirus B4 infected in African green monkey Vero cells assessed as inhibition of virus-induced cytopathicity; format: functional, organism-based; settings: Enterovirus B
[9] = system: Influenza A virus; assay: Antiviral activity against Influenza A virus H1N1 infected in MDCK cells assessed as inhibition of virus-induced cytopathicity; format: functional, organism-based
[10] = system: Human immunodeficiency virus 2; assay: Antiviral activity against HIV-2 ROD infected in human CEM cells assessed as inhibition of virus-induced giant cell formation after 4 days by microscopic analysis; format: functional, organism-based; settings: Human immunodeficiency virus 2, ISOLATE ROD, CCRF-CEM, 96 h
Procedure, shortened: (§2)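 CEM cells (~3 × 10^5 cells per cm3) were infected with 100 CCID50 of virus per mL and seeded into wells containing compound dilutions. After 4 days at 37 °C, giant cell formation was examined microscopically.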

[11] = system: Vesicular stomatitis virus; assay: Antiviral activity against Vesicular stomatitis virus infected in human HEL cells assessed as inhibition of virus-induced cytopathicity; format: functional, organism-based
[12] = system: Sindbis virus; assay: Antiviral activity against Sindbis virus infected in African green monkey Vero cells assessed as inhibition of virus-induced cytopathicity; format: functional, organism-based
[13] = system: Mammalian orthoreovirus 1; assay: Antiviral activity against Reovirus 1 infected in African green monkey Vero cells assessed as inhibition of virus-induced cytopathicity; format: functional, cell-based; settings: Mammalian orthoreovirus 1, Vero
[14] = system: Human respirovirus 3; assay: Antiviral activity against Parainfluenza virus 3 infected in African green monkey Vero cells assessed as inhibition of virus-induced cytopathicity; format: functional, organism-based; settings: Human respirovirus 3, Vero
Procedure, shortened: (§3)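 Confluent cell monolayers in 96-well plates inoculated with 100 CCID50 of virus alongside 5-fold serial dilutions of compound. Cytopathicity scored once it was complete in untreated infected controls.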

[15] = system: Human alphaherpesvirus 3; assay: Antiviral activity against wild type Varicella-zoster virus Oka infected in human HEL cells assessed as reduction of viral plaque formation after 5 days; format: functional, organism-based; settings: Human alphaherpesvirus 3, strain Oka vaccine, 120 h; procedure, shortened: as §1
[16] = system: Human alphaherpesvirus 1; assay: Antiviral activity against thymidine kinase-deficient Herpes simplex virus type 1 infected in human HEL cells assessed as inhibition of virus-induced cytopathicity; format: functional, organism-based; settings: Human alphaherpesvirus 1, HEL
[17] = Cytotoxicity against MDCK cells assessed as concentration required to cause microscopically visible alternation of cell morphology; format: cell-based, Canis lupus familiaris; settings: dog
Procedure, shortened: (§4)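 Confluent cultures (MDCK nearly confluent) exposed to 5-fold serial compound dilutions alongside the antiviral assays. MCC is the lowest concentration producing a microscopically visible change in cell morphology.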

[18] = Cytotoxicity against human HEL cells assessed as concentration required to cause microscopically visible alternation of cell morphology; format: cell-based; procedure, shortened: as §4
[19] = Cytotoxicity against African green monkey Vero cells assessed as concentration required to cause microscopically visible alternation of cell morphology; format: cell-based; settings: chlorocebus sabaeus; procedure, shortened: as §4
[20] = system: Human immunodeficiency virus 1; assay: Antiviral activity against HIV-1 3B infected in human CEM cells assessed as inhibition of virus-induced giant cell formation after 4 days by microscopic analysis; format: functional, organism-based; settings: Human immunodeficiency virus 1, 3B, CCRF-CEM, 96 h; procedure, shortened: as §2
[21] = system: Human alphaherpesvirus 1; assay: Antiviral activity against Herpes simplex virus type 1 KOS infected in human HEL cells assessed as inhibition of virus-induced cytopathicity; format: functional, organism-based; settings: Human alphaherpesvirus 1, KOS
[22] = system: Influenza B virus; assay: Antiviral activity against Influenza B virus infected in MDCK cells assessed as inhibition of virus-induced cytopathicity; format: functional, organism-based
[23] = Cytotoxicity against human HeLa cells assessed as concentration required to cause microscopically visible alternation of cell morphology; format: cell-based; procedure, shortened: as §4
[24] = system: Respiratory syncytial virus; assay: Antiviral activity against Respiratory syncytial virus infected in human HeLa cells assessed as inhibition of virus-induced cytopathicity; format: functional, organism-based
[25] = system: Coxsackievirus B4; assay: Antiviral activity against Coxsackievirus B4 infected in human HeLa cells assessed as inhibition of virus-induced cytopathicity; format: functional, organism-based; settings: Enterovirus B; procedure, shortened: as §3
[26] = system: Punta Toro virus; assay: Antiviral activity against Punta Toro virus infected in African green monkey Vero cells assessed as inhibition of virus-induced cytopathicity; format: functional, organism-based

For O=c1[nH]c(=O)n(C2C=CC(O)C2)cc1-c1cccs1 (stereo unspecified), the EC50 [1] was 1.8 µM, the EC50 [2] was 4 µM and the EC50 [3] was 1.8 µM. The EC50 [4] was 1.6 µM, the EC50 [5] was > 4 µM and the EC50 [6] was > 0.8 µM. For the same compound, the EC50 [7] was > 4 µM, the EC50 [8] was > 4 µM and the EC50 [9] was > 0.8 µM. For the same compound, the EC50 [10] was > 2 µM, the EC50 [11] was > 4 µM and the EC50 [12] was > 4 µM. For the same compound, the EC50 [13] was > 4 µM, the EC50 [14] was > 4 µM and the EC50 [15] was 1.6 µM. The EC50 [16] was > 4 µM, the MCC [17] was 4 µM and the MCC [18] was ≥ 4 µM. For the same compound, the MCC [19] was 20 µM, the EC50 [20] was > 2 µM and the EC50 [21] was > 4 µM. The EC50 [22] was > 0.8 µM, the MCC [23] was 20 µM and the EC50 [24] was > 4 µM. For the same compound, the EC50 [25] was > 4 µM and the EC50 [26] was > 4 µM.

For O=c1[nH]c(=O)n(C2C=CC(O)C2)cc1-c1ccco1 (stereo unspecified), the EC50 [2] was > 100 µM, the EC50 [5] was > 100 µM and the EC50 [7] was > 100 µM. The EC50 [8] was > 100 µM, the EC50 [10] was > 100 µM and the EC50 [11] was > 100 µM. For the same compound, the EC50 [13] was 100 µM, the EC50 [14] was > 100 µM and the EC50 [16] was > 100 µM. For the same compound, the MCC [18] was > 100 µM, the MCC [19] was > 100 µM and the EC50 [20] was > 100 µM. The EC50 [21] was > 100 µM, the MCC [23] was > 100 µM and the EC50 [24] was > 100 µM. For the same compound, the EC50 [25] was > 100 µM and the EC50 [26] was 20 µM.

With O=c1[nH]c(=O)n(C2C=CC(O)C2)cc1-c1cncs1 (stereo unspecified) the EC50 [1] was > 20 µM, the EC50 [2] was > 100 µM and the EC50 [3] was > 20 µM. For the same compound, the EC50 [4] was 47 µM, the EC50 [5] was > 100 µM and the EC50 [6] was > 20 µM. For the same compound, the EC50 [7] was > 100 µM, the EC50 [8] was > 100 µM and the EC50 [9] was > 20 µM. The EC50 [10] was > 50 µM, the EC50 [11] was > 100 µM and the EC50 [12] was > 100 µM. For the same compound, the EC50 [13] was > 100 µM, the EC50 [14] was > 100 µM and the EC50 [15] was 47 µM. The EC50 [16] was > 100 µM, the MCC [17] was 100 µM and the MCC [18] was ≥ 100 µM. The MCC [19] was > 100 µM, the EC50 [20] was > 50 µM and the EC50 [21] was > 100 µM. For the same compound, the EC50 [22] was > 20 µM, the MCC [23] was > 100 µM and the EC50 [24] was > 100 µM. The EC50 [25] was > 100 µM and the EC50 [26] was > 100 µM.

With NC(=O)c1ncn([C@@H]2O[C@H](CO)[C@@H](O)[C@H]2O)n1 [RIBAVIRIN] the EC50 [5] was > 250 µM, the EC50 [7] was > 250 µM and the EC50 [8] was > 250 µM. For the same compound, the EC50 [10] was > 50 µM, the EC50 [12] was > 250 µM and the EC50 [13] was > 250 µM. For the same compound, the MCC [17] was > 100 µM, the MCC [18] was > 250 µM and the MCC [19] was > 250 µM. For the same compound, the EC50 [20] was > 50 µM, the EC50 [21] was > 250 µM and the MCC [23] was > 250 µM.
